What was measured:
Assay type in all cases: functional, cell-based
[1] = system: HT-29; experiment: Cytotoxicity against human HT-29 cells assessed as cell viability after 48 hrs by MTT assay in presence of Agkistrodon piscivorus secreted PLA2; details: HT-29, 48 h
Method in brief: (§1)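 These lines follow the same protocol: HT-29 and ES-2 cells in McCoy's 5A with 10% FCS and 1% Pen-Strep, MT-3 cells in RPMI, seeded at 1 × 10⁴ per well 24 h ahead. Liposomal prodrugs in PBS were given with Agkistrodon piscivorus piscivorus venom sPLA₂ at 5 nM final. Exposure lasted 24 h, then cells were washed and given 48 h recovery in complete medium.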

[2] = Cytotoxicity against human ES2 cells assessed as cell viability after 48 hrs by MTT assay; details: ES-2, 48 h
Method in brief: (§2)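 HT-29 colon and ES-2 ovarian cells were grown in McCoy's 5A with 10% FCS and 1% Pen-Strep, and MT-3 breast cells in RPMI. Cells were seeded at 1 × 10⁴ per well 24 h before dosing. Free drug was given in DMSO/water (final DMSO max 0.5%). Liposomes were diluted in PBS, with lipid content set by phosphorus analysis. Exposure lasted 24 h, then cells were washed and kept 48 h in complete medium.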

[3] = system: HT-29; experiment: Cytotoxicity against human HT-29 cells assessed as cell viability after 48 hrs by MTT assay; details: HT-29, 48 h; method in brief: as §2
[4] = Cytotoxicity against human MT3 cells assessed as cell viability after 48 hrs by MTT assay; details: MT-3, 48 h; method in brief: as §2
[5] = Cytotoxicity against human ES2 cells assessed as cell viability after 48 hrs by MTT assay in presence of Agkistrodon piscivorus secreted PLA2; details: ES-2, 48 h; method in brief: as §1
[6] = Cytotoxicity against human MT3 cells assessed as cell viability after 48 hrs by MTT assay in presence of Agkistrodon piscivorus secreted PLA2; details: MT-3, 48 h; method in brief: as §1

Compound	IC50 [1] [µM]	IC50 [2] [µM]	IC50 [3] [µM]	IC50 [4] [µM]	IC50 [5] [µM]	IC50 [6] [µM]
CCCCCCCCCCCCCCCCCCOC[C@H](COP(=O)(O)OC[C@@H](O)CO)OC(=O)CCCc1ccc(N(CCCl)CCCl)cc1	10	97	> 200	> 200	8	36
CCCCCCCCCCCCCCCCCCOC[C@H](COP(=O)([O-])OCC[N+](C)(C)C)OC(=O)CCCc1ccc(N(CCCl)CCCl)cc1	32	–	> 200	> 200	–	36
CCCCCCCCCCCCCCCCCCOC[C@@H](O)COP(=O)([O-])OCC[N+](C)(C)C	–	30	18	35	–	–
O=C(O)CCCc1ccc(N(CCCl)CCCl)cc1 [CHLORAMBUCIL]	–	34	70	95	–	–

Reference: ChEMBL document CHEMBL1138516, “Synthesis and biophysical characterization of chlorambucil anticancer ether lipid prodrugs” (J Med Chem, 2009)
